The target of assay [1] is T1, Cannabinoid receptor 1 (Homo sapiens, UniProt P21554). Description: Agonist activity at CB1 receptor (unknown origin) expressed in CHO cells assessed as induction of calcium mobilization at 10 uM by fluo-4 AM dye-based fluorescence assay relative to CP55940. It counts as functional, cell-based.
Assay [2] deals with T1, Cannabinoid receptor 1. Kind of assay: Antagonist activity at CB1 receptor (unknown origin) expressed in CHO cells assessed as inhibition of CP55940-induced calcium mobilization at 10 uM preincubated for 10 mins followed by CP55940-induction by fluo-4 AM dye-based fluorescence assay relative to SR141716A. It counts as functional, cell-based. Summed up:
(§1)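 Cell-based calcium mobilization, antagonist mode, single-concentration screen at 10 µM against CB1 and CB2. SR141716A served as the antagonist-mode positive control.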

In assay [3] the target is T2, Cannabinoid receptor 2 (Homo sapiens, UniProt P34972). Kind of assay: Antagonist activity at CB2 receptor (unknown origin) expressed in CHO cells assessed as inhibition of CP55940-induced calcium mobilization at 10 uM preincubated for 10 mins followed by CP55940-induction by fluo-4 AM dye-based fluorescence assay relative to SR141716A. In kind it is functional, cell-based. An outline of the steps: as §1
T2 sequence (P34972 whole entry): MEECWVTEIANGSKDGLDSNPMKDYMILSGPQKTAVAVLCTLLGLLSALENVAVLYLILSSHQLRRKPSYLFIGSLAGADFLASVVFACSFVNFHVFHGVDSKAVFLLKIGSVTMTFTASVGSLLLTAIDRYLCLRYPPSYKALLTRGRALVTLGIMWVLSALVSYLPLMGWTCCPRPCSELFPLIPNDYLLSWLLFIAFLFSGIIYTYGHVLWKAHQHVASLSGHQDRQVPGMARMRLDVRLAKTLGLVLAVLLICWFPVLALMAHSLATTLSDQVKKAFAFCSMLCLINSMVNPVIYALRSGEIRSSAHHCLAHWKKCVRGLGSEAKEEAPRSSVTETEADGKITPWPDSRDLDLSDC

In assay [4] the target is T1, Cannabinoid receptor 1. Description: Agonist activity at CB1 receptor (unknown origin) expressed in CHO cells assessed as induction of calcium mobilization by fluo-4 AM dye-based fluorescence assay. In kind it is functional, cell-based.
Assay [5] addresses T2, Cannabinoid receptor 2. Kind of assay: Agonist activity at CB2 receptor (unknown origin) expressed in CHO cells assessed as induction of calcium mobilization at 10 uM by fluo-4 AM dye-based fluorescence assay relative to CP55940. It counts as functional, cell-based.
For assay [6], the target named is T2, Cannabinoid receptor 2. Kind of assay: Agonist activity at CB2 receptor (unknown origin) expressed in CHO cells assessed as induction of calcium mobilization by fluo-4 AM dye-based fluorescence assay. In kind it is functional, cell-based.
For assay [7], the target named is T2, Cannabinoid receptor 2. Description: Potency index, ratio of CP55940 EC50 to test compound EC50 for agonist activity at CB2 receptor (unknown origin). It counts as functional.
For assay [8], the target named is T2, Cannabinoid receptor 2. Description: Agonist activity at CB2 receptor (unknown origin) expressed in CHO cells assessed as induction of calcium mobilization by fluo-4 AM dye-based fluorescence assay relative to CP55940. It counts as functional, cell-based. Summed up: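 Cell-based calcium mobilization, agonist mode, with CP55940 as positive control. Compounds giving more than 50% activation in a single-concentration 10 µM primary screen were run in dose-response to derive EC50.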

For assay [9], the target named is T2, Cannabinoid receptor 2. Description: Potency index, ratio of GW842166X EC50 to test compound EC50 for agonist activity at CB2 receptor (unknown origin). In kind it is functional.
For another assay, the species on record is Homo sapiens. Description: Selectivity index, ratio of EC50 for CB1 receptor (unknown origin) to EC50 for CB2 receptor (unknown origin).

Where only a bound is given, the exact number is not on record here.

T1 sequence (P21554 whole entry): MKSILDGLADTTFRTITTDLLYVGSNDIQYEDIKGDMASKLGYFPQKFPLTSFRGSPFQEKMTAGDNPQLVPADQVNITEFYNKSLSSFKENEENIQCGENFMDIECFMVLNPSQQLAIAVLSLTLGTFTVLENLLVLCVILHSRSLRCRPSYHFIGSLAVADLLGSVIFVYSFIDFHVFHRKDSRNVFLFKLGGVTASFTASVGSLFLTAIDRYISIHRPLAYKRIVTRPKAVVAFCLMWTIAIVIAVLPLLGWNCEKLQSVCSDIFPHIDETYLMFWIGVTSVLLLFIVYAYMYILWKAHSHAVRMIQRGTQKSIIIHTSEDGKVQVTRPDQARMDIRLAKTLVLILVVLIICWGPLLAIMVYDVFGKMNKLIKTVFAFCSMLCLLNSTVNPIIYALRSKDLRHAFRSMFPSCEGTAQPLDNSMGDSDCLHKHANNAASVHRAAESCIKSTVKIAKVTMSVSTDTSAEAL

As to `CC(C)c1cc(N2CCN(C)CC2)nnc1C(=O)NC1C2CC3CC(C2)CC1C3` (stereo not given), the values for the Activity at Cannabinoid receptor 1 [1] and at Cannabinoid receptor 2 [5] were 16.7% and 3.06%, respectively. Also, the values for the inhibition at Cannabinoid receptor 1 [2] and on Cannabinoid receptor 2 [3] were 37.3% and 10.1%, respectively. Besides, the 50% effective concentration (EC50) at Cannabinoid receptor 1 [4] and on Cannabinoid receptor 2 [6] was above 10 µM each time.

Take `CC(C)c1cc(N2CCOCC2)nnc1C(=O)NC1C2CC3CC(C2)CC1C3` (stereo not given): the Ratio EC50 was 8 at Cannabinoid receptor 2 [7], 94 at Cannabinoid receptor 2 [9] and above 2730 in the assay filed under Homo sapiens. Also, the Activity at Cannabinoid receptor 1 [1] was 26.1%; on Cannabinoid receptor 2 [5] it was 126%. Also, the maximum response (Emax) at Cannabinoid receptor 2 [8] came to 91%. For the same compound, the EC50 on Cannabinoid receptor 1 [4] is above 10 µM; on Cannabinoid receptor 2 [6], 0.00367 µM.

Consider `CCCCNc1cc(C(C)C)c(C(=O)NC2CCCCC2)nn1`, for which the Activity on Cannabinoid receptor 1 [1] turned out to be 8.74%; at Cannabinoid receptor 2 [5], 13.4%. The inhibition on Cannabinoid receptor 1 [2] turned out to be 47.9%; at Cannabinoid receptor 2 [3], 50.6%. For the same compound, the EC50 on Cannabinoid receptor 1 [4] and at Cannabinoid receptor 2 [6] was above 10 µM throughout.

`CC(C)c1cc(C(=O)NC2C3CC4CC(C3)CC2C4)nnc1Nc1cccc(Cl)c1` (stereo not given): the Activity at Cannabinoid receptor 1 [1] turned out to be 2.12%; on Cannabinoid receptor 2 [5], 19.2%. Moreover, the figures for the inhibition at Cannabinoid receptor 1 [2] and on Cannabinoid receptor 2 [3] were 5.1% and 19.4%, respectively. For the same compound, the EC50 at Cannabinoid receptor 1 [4] and at Cannabinoid receptor 2 [6] was above 10 µM each time.

With `CC(C)c1cc(C(=O)NC2C3CC4CC(C3)CC2C4)nnc1NC1CCCC1` (stereo not given), the figures for the Activity at Cannabinoid receptor 1 [1] and on Cannabinoid receptor 2 [5] were 6.55% and 122%, respectively. In addition, the inhibition at Cannabinoid receptor 1 [2] amounted to 24.1%. The Emax at Cannabinoid receptor 2 [8] was found to be 114%. The figures for the EC50 at Cannabinoid receptor 1 [4] and on Cannabinoid receptor 2 [6] were above 10 µM and 0.0344 µM, respectively. Besides, the Ratio EC50 on Cannabinoid receptor 2 [9] was above 10; in the assay listed under Homo sapiens, above 291.

As for `CCC(CC)Nc1nnc(C(=O)NC2C3CC4CC(C3)CC2C4)cc1C(C)C` (stereo not given), the Activity at Cannabinoid receptor 1 [1] is -5.62%; at Cannabinoid receptor 2 [5], 25%. Besides, the results for the inhibition on Cannabinoid receptor 1 [2] and at Cannabinoid receptor 2 [3] were 4.48% and 0.214%, respectively. The EC50 on Cannabinoid receptor 1 [4] and on Cannabinoid receptor 2 [6] was above 10 µM each time.

Values taken from ChEMBL document CHEMBL4118078, “Developing pyridazine-3-carboxamides to be CB2 agonists: The design, synthesis, structure-activity relationships and docking studies” (Eur J Med Chem, 2017).
